These results are taken from PubChem BioAssay AID1027 (Sanford-Burnham Center for Chemical Genomics, 2008).

In all, about 200,000 compounds went through this assay and fewer than 10 were called active. A selection follows. Values without a mark were called inactive.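 How the source made its calls: active means luciferase activation factor, scaled between plate controls, of at least 2 with compound at 10 µM; inactive means the rest.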

For this test, the target named is Luciferin 4-monooxygenase (Photinus pyralis) (UniProt P08659). Briefly: FLuc activators, initial screening, artefact control for FLuc-dependent activation tests, biochemical, ATPlite luminescence (AID 1027). The following applies: ATPlite luciferase biochemical, 10 min, at 10 µM, stronger effect = higher value, 0 = ATP-free wells, 1 = DMSO control. Put shortly: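 Assay system: Luciferase/luciferin reagent mix; Medium: PBS as buffer for the ATP substrate; Dosing: test compounds dosed from 2 mM stocks in 100% DMSO; Times: 10 min, room temperature; Signal: luminescence from luciferase reaction; Read-out: luciferase activation; Controls: No-ATP low control, compound-free enzyme-plus-ATP high control.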
Sequence of Luciferin 4-monooxygenase (Photinus pyralis) (P08659 whole entry, looked up): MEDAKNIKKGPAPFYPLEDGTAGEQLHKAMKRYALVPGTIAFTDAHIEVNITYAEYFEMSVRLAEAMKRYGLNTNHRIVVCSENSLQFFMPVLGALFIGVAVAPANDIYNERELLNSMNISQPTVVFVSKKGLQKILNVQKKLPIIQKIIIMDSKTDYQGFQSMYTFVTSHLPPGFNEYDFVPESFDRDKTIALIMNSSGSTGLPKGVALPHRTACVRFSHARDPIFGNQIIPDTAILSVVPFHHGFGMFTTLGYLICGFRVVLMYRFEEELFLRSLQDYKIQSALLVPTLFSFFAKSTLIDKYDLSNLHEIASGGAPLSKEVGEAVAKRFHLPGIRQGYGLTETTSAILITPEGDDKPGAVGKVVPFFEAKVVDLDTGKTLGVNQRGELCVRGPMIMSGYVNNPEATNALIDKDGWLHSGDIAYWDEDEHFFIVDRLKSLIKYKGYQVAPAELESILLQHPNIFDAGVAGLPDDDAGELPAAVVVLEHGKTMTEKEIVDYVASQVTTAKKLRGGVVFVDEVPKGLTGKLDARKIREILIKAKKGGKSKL
In general terms: ATP-based viability assays read luminescence as a measure of living cells.
`CCn1c(-c2ccncc2)n[nH]c1=S`: the activation factor is 1.

For the molecule `O=C(COC(=O)c1cccc(Br)c1)Nc1cccc2c1C(=O)c1ccccc1C2=O`, the activation factor is 1. To `O=c1[nH]n2c(-c3ccccc3)nc(O)c2c2ccccc12` belongs 1. To `N/C(Cc1ccc([N+](=O)[O-])cc1)=N\OC(=O)C1CCCCC1` belongs 1; to `Cc1c(-c2cccc(Cl)c2)nc2ccccc2c1C(=O)OCC(=O)N(C)C1CCS(=O)(=O)C1` (configuration not stated), 1; to `COCCCNCCOCCOc1ccc(Cl)cc1Br`, 1.

As to `CC(=O)Nc1ccc(SCC(=O)Nc2ccccc2Oc2ccccc2)cc1`, the activation factor is 1. To `Cc1cc(Oc2ccc(Cl)cc2)nc(SCC(=O)c2ccccc2)n1` belongs 1. The figure for `C/C(=N\Nc1ccc([N+](=O)[O-])cc1)c1ccc(-n2nncc2C(C)(C)C)cc1` is 1. The figure for `Cc1cccc(C)c1NC(=O)CNC(=O)Cc1ccc(Br)cc1` is 1.1; for `Cc1ccc(C(=O)C(=S)N2CCOCC2)cc1` it is 1.1; for `Cc1ccc(N(CCC(=O)O)S(=O)(=O)c2cccc(C(F)(F)F)c2)cc1` it is 1. Turning to `Cc1ccc(NN=Nc2nc3c([nH]2)c(=O)n(C)c(=O)n3C)cc1`, the activation factor was 1. To `O=C(N/N=C/c1ccc(Cl)cc1)c1nc2ccc([N+](=O)[O-])cc2c(=O)[nH]1` belongs 1; to `CC(=O)Nc1ccc(NC(=O)CSc2nnc(COc3ccccc3C)n2CC2CCCO2)cc1` (configuration not stated), 1; to `Fc1cc(Br)ccc1NC(=S)Nc1cccnc1`, 1.1.

As for `O=c1cc(CN2CCN(S(=O)(=O)/C=C/c3ccccc3)CC2)c2ccc(O)cc2o1`, the activation factor was 1. To `CC1(C)CN(c2ccc(-c3ccnc4ncnn34)cc2)C1=O` belongs 1; to `CN(C)CCOc1ccc(Cl)cc1C(C)(C)C`, 1.1; to `CCNC(=S)N1CCN(c2ncccn2)CC1`, 1. With `CCc1nnc(NS(=O)(=O)c2ccc(NC(=S)NC(=O)/C=C/c3cccs3)cc2)s1`, the activation factor is 1. The figure for `COC(=O)C[n+]1cccc2ccccc21` is 1.

Consider `Cc1cccc(N2CCN(C(=O)c3cccc(S(=O)(=O)N4CCc5ccccc5C4)c3)CC2C)c1` (configuration not stated), for which the activation factor was 1.1. Regarding `CC(=O)NC(Cc1ccc(F)c(F)c1)C(=O)NC1CCN(C(=O)c2ccc(C)cc2)CC1` (configuration not stated), the activation factor was 1.1.

Consider `CCCCN(CC)C(=O)c1ccccc1Oc1ccccc1`, for which the activation factor is 1.

Take `Cc1ccccc1C1CC(c2cccs2)=NN1S(C)(=O)=O` (configuration not stated): the activation factor was 1.1.

As to `CCn1nc(C)cc1C(=O)N1CCCC(C(=O)c2cccc(OC)c2)C1` (configuration not stated), the activation factor is 0.9. To `C=C(C)c1cccc(C(C)(C)NC(=O)NCCN(CC)CC)c1` belongs 1; to `Clc1ccc(-c2csc(-c3ccncc3)n2)cc1`, 0.9; to `COCCNC(=S)Nc1cc(S(=O)(=O)N2CCOCC2)ccc1N1CCCCC1`, 1. Turning to `CC(C)OCCCNC(=O)c1ccc(C2SCC(=O)N2Cc2ccco2)cc1` (configuration not stated), the activation factor was 1. As for `COc1cccc(-n2c(=S)[nH]c3c(oc4ccccc43)c2=O)c1`, the activation factor was 1. As to `CCc1cc(CNC(=O)CC2C(=O)NCCN2CC2CCCCC2)on1` (configuration not stated), the activation factor was 1.1. As to `CCCCOC(=O)c1ccc(NC(c2ccc(C)cc2)P(=O)(OC)OC)cc1` (configuration not stated), the activation factor is 1. The figure for `CC1=C(C(=O)Nc2cc(C)ccn2)C(c2cnn(C)c2)C2=C(CC(c3ccccc3)CC2=O)N1` (configuration not stated) is 1.1; for `COc1cc(NC(=O)CSc2nnc3ccc(-c4ccncc4)nn23)cc(OC)c1` it is 1; for `COc1ccc(CN2CCNC(=O)C2CC(=O)N(C)Cc2ccccn2)cc1OC` (configuration not stated) it is 1. To `Cc1cc(C(=O)N/N=C\C(Br)=C\c2ccccc2)c(C)o1` belongs 0.8; to `O=C(Cn1nnc2ccccc2c1=O)NCc1ccc(Cl)cc1`, 1; to `O=C1CCCN1CCCNC(=S)Nc1ccc(F)c(Cl)c1`, 1. To `Cc1c(CN2CCCC(C(=O)c3cccc(Cl)c3)C2)c(=O)n(-c2ccccc2)n1C` (configuration not stated) belongs 1; to `Cc1ccc(-c2csc(NC(=O)Cn3[nH]c(=O)c4ccccc4c3=O)n2)cc1`, 1; to `CC[n+]1c(C)n(-c2ccccc2)c2ccc(NC(C)=O)cc21`, 1.

Take `O=S(=O)(c1ccccc1)c1nc(-c2ccccc2F)oc1NCc1cccnc1`: the activation factor was 1.1.

Regarding `C/C(=N\NC(=S)NCc1ccccc1)c1ccc(Cl)cc1`, the activation factor is 1. Turning to `CCCc1cc(-c2nc(-c3ccc(C)cc3)cs2)ccn1`, the activation factor was 1. To `CSCC[C@H](NC(=O)OC(C)(C)C)C(=O)N/N=C/c1cc2ccc(C)cc2nc1Cl` belongs 1.1; to `CCOC(=O)c1[nH]c2c(c1-c1ccccc1)C(=O)CC(c1ccc(Cl)cc1)C2` (configuration not stated), 1. The figure for `Cc1ccc(-n2ncc3c(=O)n(-c4ccc(C)c(C)c4)c(-c4ccco4)nc32)cc1` is 1.

For the molecule `COc1cc(NC(=O)COC(=O)CSc2ccc3ccccc3c2)c(C)cc1[N+](=O)[O-]`, the activation factor is 1.1. The figure for `CNC(=O)c1[nH]cnc1C(=O)N[C@@H](CC(C)C)C(=O)OCc1ccccc1` is 1.1.

On to `CCN(CCCNC(=O)CCn1c(=O)[nH]c2ccsc2c1=O)c1ccccc1`, for which the activation factor was 1. Regarding `CCc1ccc(C2C(C#N)=C(N)N(N(C)C)C3=C2C(=O)CCC3)s1` (configuration not stated), the activation factor is 1. To `O=C(CCCNS(=O)(=O)c1cccc2nsnc12)NCCN1CCN(c2ccccc2F)CC1` belongs 1.1; to `Cc1ccc(NC(=O)CSc2nc(CSc3ccc(C)cc3)cc(=O)[nH]2)cc1`, 0.9; to `Cc1cccc(N2CCN(C(=O)c3cnn4c(C(F)F)cc(-c5ccccc5)nc34)CC2)c1C`, 1. To `Cc1ccc(NC(=O)CN2CCCCC2)c2c1CC(C)(C)O2` belongs 1; to `CC[C@H](C)[C@@H](C(=O)N1CCNCC1)n1cc([C@@H](N)Cc2ccc(O)cc2)nn1`, 1.1; to `CCN(CC)CCNc1nc(-c2ccc(OC(F)F)cc2)c(C)s1`, 1. For `CNC(=O)/C(C#N)=C/c1c(F)cccc1Cl`, the activation factor was 1. The figure for `Clc1ccc(-c2cc(C3CCNCC3)[nH]n2)c(Cl)c1` is 1. To `COc1ccc(C2=NN(c3nc4ccccc4s3)C(=O)C2)cc1` belongs 0.4; to `CCO[C@H]1OC(C(=O)N2CCCCCCC2)=C[C@@H](c2ccc(C(F)(F)F)cc2)[C@@H]1CCCO`, 1.1. To `Cc1nn(Cc2ccc(F)cc2)c(C)c1NC(=O)c1cccnc1Cl` belongs 1.1. As to `O=C(CCN1C(=O)c2ccccc2C1=O)C1=NN[C@@H]2C(=O)N(c3ccc(F)cc3)C(=O)[C@H]12`, the activation factor was 1. The figure for `CCOc1ccc(-c2ccc(SCC(=O)N3CCOCC3)nn2)cc1` is 0.2; for `Cc1scc(C(=O)NNC(=S)NCC(C)C)c1C` it is 1; for `CCCn1nc(C(=O)N2CCCc3ccccc32)c2ccccc2c1=O` it is 1.1. The figure for `Cc1ccc2cc(CCNC(=O)c3ccc4c(c3)OCO4)c(=O)[nH]c2c1` is 1.1. The figure for `COc1ccc2oc(=O)c(C(=O)NCc3ccccn3)cc2c1` is 0.9. On to `Cc1ccc2c(c1)C1CN(C)CCC1N2C(=O)c1ccccc1NS(=O)(=O)c1ccc(F)cc1C` (configuration not stated), for which the activation factor is 1.1.

Consider `CCOc1ccc(CCNC(=O)C2=C(C)C(=O)OC23CCC(C)CC3)cc1OCC` (configuration not stated), for which the activation factor is 1.1.

In the case of `COc1ccc(NS(=O)(=O)c2ccc(O)c(C(=O)OCC(=O)NC3CCCCC3)c2)cc1`, the activation factor is 1.1. To `Cc1cccc(N=Nc2c(O)[nH]c3ccc(F)cc23)c1` belongs 0.9; to `NC1=NC(=O)C(Cc2cccc(Cl)c2)S1` (configuration not stated), 1; to `CN(C)c1ccnc(Nc2ccc(F)cc2)c1C#N`, 1. The figure for `COc1ccc(NC(=O)N2CCCC(c3nc(-c4ccc(F)cc4)no3)C2)cc1` (configuration not stated) is 1; for `CN1CCN(c2ccc(NC(=O)c3ccc4c(c3)[nH]c(=O)n4Cc3ccc(F)cc3)cc2)CC1` it is 1. To `COc1ccc(NC(=O)CN2C(=O)C(c3ccccc3)=NC23CCCCCC3)cc1OC` belongs 1; to `CC(NC(=O)COC(=O)c1ccc(Cl)cc1O)c1ccc(F)cc1` (configuration not stated), 1; to `CCOc1cccc(OCCCOc2cccc3cccnc23)c1`, 1. For the molecule `S=c1[nH]nc(NCCc2ccccc2)s1`, the activation factor was 0.9. To `COc1ccc(C(=O)N2CCC(C(=O)Nc3ccc(C)cc3)CC2)cc1` belongs 1. The figure for `COc1cccc(/C=C2\SC(=N)N(c3ccc(F)cc3)C2=O)c1` is 1.1; for `O=[N+]([O-])/C(N=Nc1ccccc1)=N\Nc1ccccc1` it is 1.1; for `COc1ccc(CC(=O)N[C@@H](CCSC)c2nc3ccccc3[nH]2)cc1` it is 1.1. For `O=C(NCc1ccccn1)c1cc(Br)ccc1Cl`, the activation factor was 1. To `CC1CCN(c2ccc(C(=O)Nc3nnc(C4CC4)s3)cc2[N+](=O)[O-])CC1` belongs 1; to `Cc1cccc(N2C(=O)CC(SC(N)=Nc3ccccc3)C2=O)c1` (configuration not stated), 1.1. To `COc1cc(/C=C/CO)cc(OC)c1O[C@@H]1O[C@H](CO)[C@@H](O)[C@H](O)[C@H]1O` belongs 1; to `Cc1ccc2[nH]cc(CCCN3C(=O)c4ccccc4C3=O)c2c1`, 1. To `COc1ccc(NC(=O)C(NC(C)=O)C(=O)NCc2ccccc2Cl)cc1` (configuration not stated) belongs 1. As for `CC(OC(=O)CCc1nc(=O)c2ccccc2n1C)C(=O)NCc1ccc2c(c1)OCO2` (configuration not stated), the activation factor is 1.1.

With `CO/N=C(\N)c1ccc([N+](=O)[O-])cc1`, the activation factor was 1.1.

Consider `Cc1ccc(CCCOC(=O)C[N+]2(C)CCCCC2)cc1`, for which the activation factor was 1.

`O=C(Cc1ccccc1)Nc1cccc(C(=O)N/N=C/c2ccco2)c1`: the activation factor was 0.9. To `Cc1ccc(CSc2nc3[nH]ncc3c(=O)[nH]2)cc1` belongs 0.6; to `COc1ccccc1NC(=O)C[n+]1ccccc1`, 1. The figure for `COc1cc(C(=O)N2C(=O)c3cccc(N)c3C2=O)cc(OC)c1OC` is 1; for `CCOC(=O)C1CCCN(C(=O)c2cccc(S(=O)(=O)N3CCOCC3)c2)C1` (configuration not stated) it is 1; for `COc1cccc(NC(=O)C(Sc2nc3ccccc3c(=O)n2CC(C)C)c2ccccc2)c1` (configuration not stated) it is 1.

As for `Cc1cs/c(=N\N=C\c2ccc(O)cc2)n1Cc1ccco1`, the activation factor is 1.
